Assay results from different studies.
Each line is one published result; the experiments were not run side by side. pIC50: −log10 of the molar value.
Action: inhibitor
Sialidase-4: Sialidase-4 (Homo sapiens, UniProt Q8WWR8)
ache: Acetylcholinesterase (ache, Electrophorus electricus, UniProt O42275)
ALOX15: Polyunsaturated fatty acid lipoxygenase ALOX15 (ALOX15, Homo sapiens, UniProt P16050)

SMILES	target	effect on	method	pIC50
CCCCCCCCCC(=O)N[C@@H](CCCN=C(N)N)C(=O)N[C@H](C(=O)N[C@@H](CCCCN)C(=O)N[C@@H](CCCN=C(N)N)C(=O)CCl)C(C)C	Furin (FURIN, Homo sapiens, UniProt P09958)	enzyme activity	–	8.53
O=C(O)C1=C[C@H](O)[C@@H](NCc2ccc(-c3ccccc3)cc2)[C@H]([C@H](O)[C@H](O)CO)O1	Sialidase-4	enzyme activity	–	3.59
O=C(/C=C/c1ccc(OC(=O)N2CCCC2)cc1)NC1CCN(Cc2ccccc2)CC1	ache	enzyme activity	Ellman	5.35
Fc1ccc(Cn2cc(COc3ccc(-c4nnc(-c5ccccc5)o4)cc3)nn2)cc1	ache	enzyme activity	Ellman	< 4.00
CCCCCCN[C@H]1[C@H]([C@H](O)[C@H](O)CO)OC(C(=O)O)=C[C@@H]1O	Sialidase-4	enzyme activity	–	< 3.30
O=C(N1CCC2(CC1)C[C@H](CN1CCCCS1(=O)=O)CCO2)C1(c2ccccc2)CCCC1	ATP-dependent RNA helicase DDX3X (DDX3X, Homo sapiens, UniProt O00571)	ATPase activity	–	< 4.30
O=[N+]([O-])c1ccc(-c2nnc(-c3ccc(OCc4cn(Cc5ccc(F)cc5)nn4)cc3)o2)cc1	ache	enzyme activity	Ellman	< 4.00
CCN[C@H]1[C@H]([C@H](O)[C@H](O)CO)OC(C(=O)O)=C[C@@H]1O	Sialidase-4	enzyme activity	–	< 3.30
CCOC(=O)c1ccccc1-c1c2ccc(=O)cc-2oc2cc(OCCCNc3c(C4CCCCCC4)nc4ccccn34)ccc12	ALOX15	enzyme activity	absorbance	< 4.00
COc1cc(/C=C/C(=O)NC2CCN(Cc3ccccc3)CC2)ccc1OC(=O)N1CCCC1	ache	enzyme activity	Ellman	5.51
c1ccc(Cn2cc(COc3ccc(-c4nnc(-c5ccccc5)o4)cc3)nn2)cc1	ache	enzyme activity	Ellman	< 4.00
CC(C)(C)NC(=O)N[C@H]1[C@H]([C@H](O)[C@H](O)CO)OC(C(=O)O)=C[C@@H]1O	Sialidase-4	enzyme activity	–	< 3.30
CCOC(=O)c1ccccc1-c1c2ccc(=O)cc-2oc2cc(OCCCNC(=O)C(OC(=O)c3ccccc3)C3CC3)ccc12 (centres unmarked)	ALOX15	enzyme activity	absorbance	4.36
Cc1cn([C@H]2[C@H]([C@H](O)[C@H](O)CO)OC(C(=O)O)=C[C@@H]2O)nn1	Sialidase-4	enzyme activity	–	4.59
CCOC(=O)c1ccccc1-c1c2ccc(=O)cc-2oc2cc(OCCCNc3c(-c4ccc(Cl)cc4)nc4ccccn34)ccc12	ALOX15	enzyme activity	absorbance	4.10
COc1ccc(/C=C/C(=O)N2CCCC(NC(=O)OC(C)(C)C)C2)cc1OC (centres unmarked)	ache	enzyme activity	Ellman	< 4.30
CCN(C)C(=O)Oc1ccc(CCC(=O)N(CC)Cc2ccccc2)cc1OC	ache	enzyme activity	Ellman	4.86
